This note sets out measurements from ChEMBL document CHEMBL1155841, “Methyl (11aS)-1,2,3,5,11,11a-hexahydro-3,3-dimethyl-1-oxo-6H-imidazo-[3',4':1,2]pyridin[3,4-b]indol-2-substituted acetates: synthesis and three-dimensional quantitative structure-activity relationship investigation as a class of novel vasodilators” (2008).

Holding throughout (assay type): functional
For experiment [1], the species on record is Rattus norvegicus. The experiment can be described thus: Vasorelaxation activity against noradrenaline-induced hypertonic contraction in Wistar rat aorta strips at 5 mM. More on the design: scale not given: the % may be the effect or the level left. An outline of the steps:
(§1)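 Aortic strips first contracted with 59 µM noradrenaline, then washed out and stabilized for 30 min. After fresh solution, 59 µM NE was re-added, and peak contraction was taken as 100%. Test agent, dissolved in ethanol, was then added, with ethanol alone as vehicle control. Percent relaxation of the NE contraction was recorded as activity, given as mean ± SD, n = 6.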

The species entered for experiment [2] is Rattus norvegicus. Description: Vasorelaxation activity against noradrenaline-induced hypertonic contraction in Wistar rat aorta strips. The method, boiled down:
as §1

The species entered for experiment [3] is Rattus norvegicus. The experiment can be described thus: Vasorelaxation activity against noradrenaline-induced hypertonic contraction in Wistar rat aorta strips at 50 uM. More on the design: scale not given: the % may be the effect or the level left. An outline of the steps:
as §1

SMILES strings stand for the structures.

Regarding `COC(=O)[C@H](CO)NC(=O)[C@@H]1Cc2c([nH]c3ccccc23)CN1C(=O)OC(C)(C)C`, the Activity in the experiment listed under Rattus norvegicus [1] is 6.1%. Consider `CCC(C)[C@@H](C(=O)OC)N1C(=O)[C@@H]2Cc3c([nH]c4ccccc34)CN2C1(C)C` (some centres undefined), for which the Activity result in the experiment listed under Rattus norvegicus [2] was “Dose-dependent effect”; in the experiment filed under Rattus norvegicus [3] it was 34%. `COC(=O)[C@H](CC(C)C)NC(=O)[C@@H]1Cc2c([nH]c3ccccc23)CN1C(=O)OC(C)(C)C` had an Activity in the experiment listed under Rattus norvegicus [1] of 7.8%. Still for that read-out and setting: the value for `COC(=O)[C@H](CCSC)NC(=O)[C@@H]1Cc2c([nH]c3ccccc23)CN1C(=O)OC(C)(C)C` was 6%; that for `COC(=O)[C@H](Cc1ccccc1)NC(=O)[C@@H]1Cc2c([nH]c3ccccc23)CN1C(=O)OC(C)(C)C` was 0%.

Regarding `COC(=O)C[C@@H](C(=O)OC)N1C(=O)[C@@H]2Cc3c([nH]c4ccccc34)CN2C1(C)C`, the Activity in the experiment listed under Rattus norvegicus [3] was 6.3%.

For `COC(=O)[C@H](C(C)O)N1C(=O)[C@@H]2Cc3c([nH]c4ccccc34)CN2C1(C)C` (some centres undefined), the Activity in the experiment filed under Rattus norvegicus [3] turned out to be 0%. The compound `COC(=O)[C@H](CCC(N)=O)NC(=O)[C@@H]1Cc2c([nH]c3ccccc23)CN1C(=O)OC(C)(C)C` gave an Activity in the experiment filed under Rattus norvegicus [1] of 0%. Still for that read-out and setting: for `COC(=O)[C@@H](NC(=O)[C@@H]1Cc2c([nH]c3ccccc23)CN1C(=O)OC(C)(C)C)C(C)C` the value was 8.9%; for `COC(=O)[C@H](Cc1c[nH]c2ccccc12)NC(=O)[C@@H]1Cc2c([nH]c3ccccc23)CN1C(=O)OC(C)(C)C`, 15.2%. The same measure, in the same setting: the value for `COC(=O)[C@H](C)NC(=O)[C@@H]1Cc2c([nH]c3ccccc23)CN1C(=O)OC(C)(C)C` was 18.8%. In turn, `CC(=O)OCC[N+](C)(C)C` [ACETYLCHOLINE] gave an Activity in the experiment filed under Rattus norvegicus [3] of 42.3%. On the same count and under the same terms, for `COC(=O)[C@H](CCSC)N1C(=O)[C@@H]2Cc3c([nH]c4ccccc34)CN2C1(C)C` the value was 15.1%; for `COC(=O)CC[C@@H](C(=O)OC)N1C(=O)[C@@H]2Cc3c([nH]c4ccccc34)CN2C1(C)C`, 9.9%; for `COC(=O)[C@H](CCCNC(=N)N)N1C(=O)[C@@H]2Cc3c([nH]c4ccccc34)CN2C1(C)C`, 36.7%. The compound `CCC(C)[C@H](NC(=O)[C@@H]1Cc2c([nH]c3ccccc23)CN1C(=O)OC(C)(C)C)C(=O)OC` (some centres undefined) registered an Activity in the experiment listed under Rattus norvegicus [1] of 10.9%. As to `COC(=O)[C@H](CCCNC(=N)N)NC(=O)[C@@H]1Cc2c([nH]c3ccccc23)CN1C(=O)OC(C)(C)C`, in the experiment listed under Rattus norvegicus [1], the Activity was found to be 11.3%.

Compound `COC(=O)C[C@H](NC(=O)[C@@H]1Cc2c([nH]c3ccccc23)CN1C(=O)OC(C)(C)C)C(=O)OC` displayed an Activity in the experiment listed under Rattus norvegicus [1] of 0%.

In the experiment filed under Rattus norvegicus [3], `COC(=O)[C@H](CC(C)C)N1C(=O)[C@@H]2Cc3c([nH]c4ccccc34)CN2C1(C)C` yielded an Activity of 15.7%. With `COC(=O)[C@H](C)N1C(=O)[C@@H]2Cc3c([nH]c4ccccc34)CN2C1(C)C`, the Activity entry in the experiment filed under Rattus norvegicus [2] was “Dose-dependent effect”; in the experiment listed under Rattus norvegicus [3], 91.8%.

Regarding `COC(=O)[C@H](Cc1c[nH]c2ccccc12)N1C(=O)[C@@H]2Cc3c([nH]c4ccccc34)CN2C1(C)C`, the Activity entry in the experiment filed under Rattus norvegicus [2] was “Dose-dependent effect”; in the experiment listed under Rattus norvegicus [3], 63.5%. In the experiment listed under Rattus norvegicus [3], `COC(=O)CN1C(=O)[C@@H]2Cc3c([nH]c4ccccc34)CN2C1(C)C` had an Activity of 45.5%. On to `COC(=O)[C@H](CCC(N)=O)N1C(=O)[C@@H]2Cc3c([nH]c4ccccc34)CN2C1(C)C`, for which the Activity in the experiment filed under Rattus norvegicus [3] stood at 0%. In turn, `COC(=O)[C@H](Cc1c[nH]cn1)NC(=O)[C@@H]1Cc2c([nH]c3ccccc23)CN1C(=O)OC(C)(C)C` gave an Activity in the experiment filed under Rattus norvegicus [1] of 0%. Compound `COC(=O)[C@H](Cc1ccc(O)cc1)N1C(=O)[C@@H]2Cc3c([nH]c4ccccc34)CN2C1(C)C` had an Activity in the experiment filed under Rattus norvegicus [3] of 16.3%. The same measure, in the same setting: the value for `COC(=O)[C@H](CO)N1C(=O)[C@@H]2Cc3c([nH]c4ccccc34)CN2C1(C)C` was 16.9%. Still for that read-out and setting: the value for `COC(=O)[C@H](C(C)C)N1C(=O)[C@@H]2Cc3c([nH]c4ccccc34)CN2C1(C)C` was 24.2%. Take `COC(=O)CNC(=O)[C@@H]1Cc2c([nH]c3ccccc23)CN1C(=O)OC(C)(C)C`: the Activity in the experiment listed under Rattus norvegicus [1] turned out to be 13.5%. Turning to `COC(=O)[C@H](CC(N)=O)N1C(=O)[C@@H]2Cc3c([nH]c4ccccc34)CN2C1(C)C`, in the experiment listed under Rattus norvegicus [3], the Activity is listed as 0%. In turn, `COC(=O)[C@H](CC(N)=O)NC(=O)[C@@H]1Cc2c([nH]c3ccccc23)CN1C(=O)OC(C)(C)C` returned an Activity in the experiment listed under Rattus norvegicus [1] of 0%. Still for that read-out and setting: the value for `COC(=O)CC[C@H](NC(=O)[C@@H]1Cc2c([nH]c3ccccc23)CN1C(=O)OC(C)(C)C)C(=O)OC` was 0%. On the same count and under the same terms, the value for `COC(=O)[C@@H](NC(=O)[C@@H]1Cc2c([nH]c3ccccc23)CN1C(=O)OC(C)(C)C)C(C)O` (some centres undefined) was 0%. In turn, `COC(=O)[C@H](Cc1c[nH]cn1)N1C(=O)[C@@H]2Cc3c([nH]c4ccccc34)CN2C1(C)C` showed an Activity in the experiment filed under Rattus norvegicus [3] of 0%.

In the experiment filed under Rattus norvegicus [1], `COC(=O)[C@H](Cc1ccc(O)cc1)NC(=O)[C@@H]1Cc2c([nH]c3ccccc23)CN1C(=O)OC(C)(C)C` returned an Activity of 7.4%. `COC(=O)[C@H](Cc1ccccc1)N1C(=O)[C@@H]2Cc3c([nH]c4ccccc34)CN2C1(C)C` registered an Activity in the experiment filed under Rattus norvegicus [3] of 0%. The compound `CN1CC(=O)N2[C@H](c3ccc4c(c3)OCO4)c3[nH]c4ccccc4c3C[C@@H]2C1=O` [TADALAFIL] yielded an Activity in the experiment filed under Rattus norvegicus [1] of 89.9%.
